ChEMBL document CHEMBL1151688, “Antiobesity designed multiple ligands: Synthesis of pyrazole fatty acid amides and evaluation as hypophagic agents” (Bioorg Med Chem, 2008)
The source made the active and inactive calls. No cut-off for these calls is given here.

Tests used:
[1] = molecular target: T1, Peroxisome proliferator-activated receptor alpha (Homo sapiens) (UniProt Q07869); assay: Activation of human PPARalpha assessed as receptor-GST-TIF2 interaction by GST pull down assay
T1 sequence (whole entry): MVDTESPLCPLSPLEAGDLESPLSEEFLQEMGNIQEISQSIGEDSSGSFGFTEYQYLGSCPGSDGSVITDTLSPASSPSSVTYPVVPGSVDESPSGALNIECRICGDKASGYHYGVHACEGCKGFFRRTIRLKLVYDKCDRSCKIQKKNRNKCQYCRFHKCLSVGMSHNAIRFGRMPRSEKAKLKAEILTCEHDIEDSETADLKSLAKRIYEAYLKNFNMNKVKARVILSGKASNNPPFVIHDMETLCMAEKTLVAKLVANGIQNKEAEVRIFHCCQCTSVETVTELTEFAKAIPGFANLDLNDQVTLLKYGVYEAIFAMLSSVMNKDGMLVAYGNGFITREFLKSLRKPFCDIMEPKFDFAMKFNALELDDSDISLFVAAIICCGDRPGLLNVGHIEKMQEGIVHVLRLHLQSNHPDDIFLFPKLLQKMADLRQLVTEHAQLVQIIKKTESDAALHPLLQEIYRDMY

Mus musculus [2] = assay: Effect on rectal temperature in mouse at 10 mg/kg, ip after 15 mins; assay type: functional, organism-based; design: dose 10 mg/kg
In short: (§1)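 Adult male 129S1/SvImJ mice (25–30 g); rectal temperature measured with a probe at 3 cm depth before dosing and 15 min after ip injection; tests run 9:00–15:00 h; mean ± SEM.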

Mus musculus [3] = assay: Inhibition of […]-induced hypothermia in mouse assessed as rectal temperature at 10 mg/kg ip after 15 mins; assay type: functional, organism-based; design: dose 10 mg/kg
In short: (§2)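 Male 129S1/SvImJ mice given compound ip together with WIN 2 mg/kg ip; rectal temperature taken by probe at 3 cm depth before and 15 min after injection; compared with WIN alone by Student's t-test.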

Rattus norvegicus [4] = assay: Inhibition of food intake in 24 hrs food-deprived Wistar rat assessed at 3 mg/kg, ip; assay type: functional, organism-based; design: dose 3 mg/kg
In short: (§3)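 Male Wistar rats (250–450 g), habituated to handling, food-deprived 24 h with water available; compound suspended in saline with Tween 80, given ip; 15 min later returned to home cage with weighed food; intake (g/kg) measured at 30, 60, 120 and 240 min; ≥8 rats per group, ANOVA vs vehicle.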

Rattus norvegicus [5] = assay: Inhibition of food intake in 24 hrs food-deprived Wistar rat assessed at 0.3 mg/kg, ip; assay type: functional, organism-based; design: dose 0.3 mg/kg; in short: as §3
Mus musculus [6] = assay: Effect on rectal temperature in mouse at 3 mg/kg, ip after 15 mins; assay type: functional, organism-based; design: dose 3 mg/kg; in short: as §1
Mus musculus [7] = assay: Inhibition of […]-induced hypothermia in mouse assessed as rectal temperature at 3 mg/kg ip after 15 mins; assay type: functional, organism-based; design: dose 3 mg/kg; in short: as §2
Mus musculus [8] = assay: Inhibition of […]-induced decrease in locomotor activity in ip dosed mouse after 15 mins; assay type: functional, organism-based
[9] = molecular target: Peroxisome proliferator-activated receptor alpha (Homo sapiens) (UniProt Q07869); assay: Agonist activity at human PPARalpha expressed in human MCF7 cells coexpressing TIF2 by luciferase reporter gene assay

Compound	Activity [1]	Activity (Rattus norvegicus [4])	Activity (Rattus norvegicus [5])	Activity (Mus musculus [7])	other results
CCCCCCCC/C=C\CCCCCCCCNC(=O)c1cc(-c2ccc(Cl)cc2)n(-c2ccc(Cl)cc2Cl)n1	Active				
CCCCCCCCCCCCCCCCNC(=O)c1cc(-c2ccc(Cl)cc2)n(-c2ccc(Cl)cc2)n1	inactive				Activity (Mus musculus [2]): inactive; Activity (Mus musculus [3]): inactive
CCCCCCCCCCCCCCCCNC(=O)c1nn(-c2ccc(Cl)cc2Cl)c(-c2ccc(Cl)cc2)c1C	inactive	inactive	inactive		
CCCCCCCC/C=C\CCCCCCCCNC(=O)c1cc(-c2ccc(Cl)cc2)n(-c2ccccc2)n1	Active	Active	Active	inactive	Activity (Mus musculus [6]): inactive
CCCCCCCCCCCCCCCCNC(=O)c1cc(-c2ccc(Cl)cc2)n(-c2ccccc2)n1	inactive			inactive	Activity (Mus musculus [6]): inactive; Activity (Mus musculus [8]): Active
CCCCCCCC/C=C\CCCCCCCCNC(=O)c1nn(-c2ccc(Cl)cc2Cl)c(-c2ccc(Cl)cc2)c1C	Active				
CCCCCCCCCCCCCCCCNC(=O)c1cc(-c2ccc(Cl)cc2)n(-c2ccc(Cl)cc2Cl)n1	inactive				
Cc1c(C(=O)NN2CCCCC2)nn(-c2ccc(Cl)cc2Cl)c1-c1ccc(I)cc1					Activity [9]: inactive
CCCCCCCC/C=C\CCCCCCCCNC(=O)c1cc(-c2ccc(Cl)cc2)n(-c2ccc(Cl)cc2)n1	Active	inactive	inactive	Active	
